{
  "source": "ChEMBL document CHEMBL4689842",
  "about": "“EUbOPEN Chemogenomics Library wave 1” (2021)",
  "tested_on": "HEK-293T",
  "test": "Multiplex assay against HEK293T;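 as to Population Tubulin-Different-Phenotype (%): share of the cells with healthy nuclei that show this phenotype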",
  "type": "toxicity, cell-based",
  "settings": "human",
  "outline": "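Per cents of healthy-nucleus cells form the tubulin, mitochondrial-mass and membrane-permeability phenotype values. Live cells were stained at seeding with Hoechst33342, BioTracker Green Microtubule Cytoskeleton Dye, MitoTracker Red and Annexin V Alexa Fluor 680. After compound addition they were imaged on a CQ1 microscope at 37°C and 5% CO2, and CellPathfinder machine-learning gating split them into Hoechst high-intensity objects or normal cells, normal cells into healthy, pyknosed or fragmented nuclei, and pyknosed cells into mitotic or apoptotic.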",
  "key": {"[1]": {"settings": "12 h, 1 µM, compound concentration 1 uM, replicate 1"}, "[2]": {"settings": "12 h, 1 µM, compound concentration 1 uM, replicate 2"}, "[3]": {"settings": "12 h, 10 µM, compound concentration 10 uM, replicate 1"}, "[4]": {"settings": "12 h, 10 µM, compound concentration 10 uM, replicate 2"}, "[5]": {"settings": "24 h, 1 µM, compound concentration 1 uM, replicate 1"}, "[6]": {"settings": "24 h, 1 µM, compound concentration 1 uM, replicate 2"}, "[7]": {"settings": "24 h, 10 µM, compound concentration 10 uM, replicate 1"}, "[8]": {"settings": "24 h, 10 µM, compound concentration 10 uM, replicate 2"}},
  "data": [
    {"smiles": "CCN1CCN(c2ccc(Nc3cc(N(C)C(=O)Nc4c(Cl)c(OC)cc(OC)c4Cl)ncn3)cc2)CC1", "note": "[INFIGRATINIB]", "values": [
      {"measurement": "Population Apoptotic (%)", "setting": "[1]", "result": 26, "unit": "%"},
      {"measurement": "Population Fragmented Nuclei (%)", "setting": "[1]", "result": 18, "unit": "%"},
      {"measurement": "Population Healthy Nuclei (%)", "setting": "[1]", "result": 37, "unit": "%"},
      {"measurement": "Population Hoechst High Intensity Objects (%)", "setting": "[1]", "result": 19, "unit": "%"},
      {"measurement": "Population Membrane Permeable-Phenotype (%)", "setting": "[1]", "result": 18, "unit": "%"},
      {"measurement": "Population Mitochondria Different-Phenotype (%)", "setting": "[1]", "result": 14, "unit": "%"},
      {"measurement": "Population Mitotic Cells (%)", "setting": "[1]", "result": 73, "unit": "%"},
      {"measurement": "Population Normal (%)", "setting": "[1]", "result": 80, "unit": "%"},
      {"measurement": "Population Pyknosed Nuclei (%)", "setting": "[1]", "result": 44, "unit": "%"},
      {"measurement": "Population Tubulin-Different-Phenotype (%)", "setting": "[1]", "result": 52, "unit": "%"},
      {"measurement": "Total Cell Count", "setting": "[1]", "result": 470},
      {"measurement": "Population Apoptotic (%)", "setting": "[2]", "result": 14, "unit": "%"},
      {"measurement": "Population Fragmented Nuclei (%)", "setting": "[2]", "result": 4, "unit": "%"},
      {"measurement": "Population Healthy Nuclei (%)", "setting": "[2]", "result": 84, "unit": "%"},
      {"measurement": "Population Hoechst High Intensity Objects (%)", "setting": "[2]", "result": 3, "unit": "%"},
      {"measurement": "Population Membrane Permeable-Phenotype (%)", "setting": "[2]", "result": 6, "unit": "%"},
      {"measurement": "Population Mitochondria Different-Phenotype (%)", "setting": "[2]", "result": 27, "unit": "%"},
      {"measurement": "Population Mitotic Cells (%)", "setting": "[2]", "result": 85, "unit": "%"},
      {"measurement": "Population Normal (%)", "setting": "[2]", "result": 96, "unit": "%"},
      {"measurement": "Population Pyknosed Nuclei (%)", "setting": "[2]", "result": 11, "unit": "%"},
      {"measurement": "Population Tubulin-Different-Phenotype (%)", "setting": "[2]", "result": 81, "unit": "%"},
      {"measurement": "Total Cell Count", "setting": "[2]", "result": 1084},
      {"measurement": "Population Apoptotic (%)", "setting": "[3]", "result": 18, "unit": "%"},
      {"measurement": "Population Fragmented Nuclei (%)", "setting": "[3]", "result": 19, "unit": "%"},
      {"measurement": "Population Healthy Nuclei (%)", "setting": "[3]", "result": 56, "unit": "%"},
      {"measurement": "Population Hoechst High Intensity Objects (%)", "setting": "[3]", "result": 14, "unit": "%"},
      {"measurement": "Population Membrane Permeable-Phenotype (%)", "setting": "[3]", "result": 7, "unit": "%"},
      {"measurement": "Population Mitochondria Different-Phenotype (%)", "setting": "[3]", "result": 10, "unit": "%"},
      {"measurement": "Population Mitotic Cells (%)", "setting": "[3]", "result": 81, "unit": "%"},
      {"measurement": "Population Normal (%)", "setting": "[3]", "result": 85, "unit": "%"},
      {"measurement": "Population Pyknosed Nuclei (%)", "setting": "[3]", "result": 23, "unit": "%"},
      {"measurement": "Population Tubulin-Different-Phenotype (%)", "setting": "[3]", "result": 13, "unit": "%"},
      {"measurement": "Total Cell Count", "setting": "[3]", "result": 527},
      {"measurement": "Population Apoptotic (%)", "setting": "[4]", "result": 9, "unit": "%"},
      {"measurement": "Population Fragmented Nuclei (%)", "setting": "[4]", "result": 7, "unit": "%"},
      {"measurement": "Population Healthy Nuclei (%)", "setting": "[4]", "result": 87, "unit": "%"},
      {"measurement": "Population Hoechst High Intensity Objects (%)", "setting": "[4]", "result": 2, "unit": "%"},
      {"measurement": "Population Membrane Permeable-Phenotype (%)", "setting": "[4]", "result": 5, "unit": "%"},
      {"measurement": "Population Mitochondria Different-Phenotype (%)", "setting": "[4]", "result": 11, "unit": "%"},
      {"measurement": "Population Mitotic Cells (%)", "setting": "[4]", "result": 90, "unit": "%"},
      {"measurement": "Population Normal (%)", "setting": "[4]", "result": 97, "unit": "%"},
      {"measurement": "Population Pyknosed Nuclei (%)", "setting": "[4]", "result": 5, "unit": "%"},
      {"measurement": "Population Tubulin-Different-Phenotype (%)", "setting": "[4]", "result": 24, "unit": "%"},
      {"measurement": "Total Cell Count", "setting": "[4]", "result": 1732},
      {"measurement": "Population Apoptotic (%)", "setting": "[5]", "result": 37, "unit": "%"},
      {"measurement": "Population Fragmented Nuclei (%)", "setting": "[5]", "result": 16, "unit": "%"},
      {"measurement": "Population Healthy Nuclei (%)", "setting": "[5]", "result": 60, "unit": "%"},
      {"measurement": "Population Hoechst High Intensity Objects (%)", "setting": "[5]", "result": 19, "unit": "%"},
      {"measurement": "Population Membrane Permeable-Phenotype (%)", "setting": "[5]", "result": 10, "unit": "%"},
      {"measurement": "Population Mitochondria Different-Phenotype (%)", "setting": "[5]", "result": 31, "unit": "%"},
      {"measurement": "Population Mitotic Cells (%)", "setting": "[5]", "result": 62, "unit": "%"},
      {"measurement": "Population Normal (%)", "setting": "[5]", "result": 80, "unit": "%"},
      {"measurement": "Population Pyknosed Nuclei (%)", "setting": "[5]", "result": 23, "unit": "%"},
      {"measurement": "Population Tubulin-Different-Phenotype (%)", "setting": "[5]", "result": 78, "unit": "%"},
      {"measurement": "Total Cell Count", "setting": "[5]", "result": 436},
      {"measurement": "Population Apoptotic (%)", "setting": "[6]", "result": 6, "unit": "%"},
      {"measurement": "Population Fragmented Nuclei (%)", "setting": "[6]", "result": 7, "unit": "%"},
      {"measurement": "Population Healthy Nuclei (%)", "setting": "[6]", "result": 82, "unit": "%"},
      {"measurement": "Population Hoechst High Intensity Objects (%)", "setting": "[6]", "result": 5, "unit": "%"},
      {"measurement": "Population Membrane Permeable-Phenotype (%)", "setting": "[6]", "result": 9, "unit": "%"},
      {"measurement": "Population Mitochondria Different-Phenotype (%)", "setting": "[6]", "result": 20, "unit": "%"},
      {"measurement": "Population Mitotic Cells (%)", "setting": "[6]", "result": 93, "unit": "%"},
      {"measurement": "Population Normal (%)", "setting": "[6]", "result": 94, "unit": "%"},
      {"measurement": "Population Pyknosed Nuclei (%)", "setting": "[6]", "result": 9, "unit": "%"},
      {"measurement": "Population Tubulin-Different-Phenotype (%)", "setting": "[6]", "result": 87, "unit": "%"},
      {"measurement": "Total Cell Count", "setting": "[6]", "result": 1343},
      {"measurement": "Population Apoptotic (%)", "setting": "[7]", "result": 19, "unit": "%"},
      {"measurement": "Population Fragmented Nuclei (%)", "setting": "[7]", "result": 13, "unit": "%"},
      {"measurement": "Population Healthy Nuclei (%)", "setting": "[7]", "result": 76, "unit": "%"},
      {"measurement": "Population Hoechst High Intensity Objects (%)", "setting": "[7]", "result": 10, "unit": "%"},
      {"measurement": "Population Membrane Permeable-Phenotype (%)", "setting": "[7]", "result": 15, "unit": "%"},
      {"measurement": "Population Mitochondria Different-Phenotype (%)", "setting": "[7]", "result": 4, "unit": "%"},
      {"measurement": "Population Mitotic Cells (%)", "setting": "[7]", "result": 80, "unit": "%"},
      {"measurement": "Population Normal (%)", "setting": "[7]", "result": 89, "unit": "%"},
      {"measurement": "Population Pyknosed Nuclei (%)", "setting": "[7]", "result": 9, "unit": "%"},
      {"measurement": "Population Tubulin-Different-Phenotype (%)", "setting": "[7]", "result": 24, "unit": "%"},
      {"measurement": "Total Cell Count", "setting": "[7]", "result": 608},
      {"measurement": "Population Apoptotic (%)", "setting": "[8]", "result": 10, "unit": "%"},
      {"measurement": "Population Fragmented Nuclei (%)", "setting": "[8]", "result": 23, "unit": "%"},
      {"measurement": "Population Healthy Nuclei (%)", "setting": "[8]", "result": 74, "unit": "%"},
      {"measurement": "Population Hoechst High Intensity Objects (%)", "setting": "[8]", "result": 4, "unit": "%"},
      {"measurement": "Population Membrane Permeable-Phenotype (%)", "setting": "[8]", "result": 11, "unit": "%"},
      {"measurement": "Population Mitochondria Different-Phenotype (%)", "setting": "[8]", "result": 2, "unit": "%"},
      {"measurement": "Population Mitotic Cells (%)", "setting": "[8]", "result": 90, "unit": "%"},
      {"measurement": "Population Normal (%)", "setting": "[8]", "result": 95, "unit": "%"},
      {"measurement": "Population Pyknosed Nuclei (%)", "setting": "[8]", "result": 2, "unit": "%"},
      {"measurement": "Population Tubulin-Different-Phenotype (%)", "setting": "[8]", "result": 26, "unit": "%"},
      {"measurement": "Total Cell Count", "setting": "[8]", "result": 3002}
    ]}
  ]
}
